MEX-5 binding – C. elegans MEX-5 TCR-2 RNA binding activity; MEX-5/FITC-TCR2 RNA binding, fluorescence polarization; hits give low values; activity score (negative = inhibition of binding), % at 10 µM; 300,000 tested, 0.38% active; AID 1832;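 active = inhibition past about -25% in most replicates, and total fluorescence under double the plate's negative control median, limit read from the data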;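 note: 0% = DMSO and -100% = 5 µM competing unlabeled TCR2 RNA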
Target sequence (Q9XUB2 whole entry, looked up): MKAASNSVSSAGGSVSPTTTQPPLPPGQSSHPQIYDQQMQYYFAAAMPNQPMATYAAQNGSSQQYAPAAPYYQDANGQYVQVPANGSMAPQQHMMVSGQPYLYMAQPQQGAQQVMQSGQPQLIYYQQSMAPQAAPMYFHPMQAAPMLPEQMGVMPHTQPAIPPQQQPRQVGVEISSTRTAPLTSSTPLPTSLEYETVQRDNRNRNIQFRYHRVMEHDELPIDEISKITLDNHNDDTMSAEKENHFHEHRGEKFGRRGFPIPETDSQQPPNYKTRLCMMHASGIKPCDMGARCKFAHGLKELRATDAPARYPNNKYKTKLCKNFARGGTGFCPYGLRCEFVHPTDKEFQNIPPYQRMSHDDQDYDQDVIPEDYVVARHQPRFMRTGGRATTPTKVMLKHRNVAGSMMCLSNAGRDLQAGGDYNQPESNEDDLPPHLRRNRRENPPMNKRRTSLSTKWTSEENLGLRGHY
NRP1-CendR mod – NRP-1/CendR interaction modulation; FAM-RPARPAR peptide binding to NRP-1, fluorescence polarization; inhibition, % at 25 µM; 360,000 tested, 0.85% active;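 active = inhibition or corrected inhibition above about 18%, plus a signal ratio from 0.5 to 1.5, limit read from the data, passing the limit was not always enough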
core dimer inh – blocks dimerization of HCV core protein; TR-FRET GST/Flag-core106 dimerization, 1536-well; inhibition, % at 5 µM; 300,000 tested, 0.33% active; AID 1899;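 active = inhibition above the mean of all tested compounds plus 3 SD, set per screening campaign, cut at about 45% in these data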
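Assay system – GST-tagged and Flag-tagged HCV core protein residues 1-106 · Quantity – core106 proteins, GST 13.5 nM and Flag 17 nM · Benchmarks – unlabelled core106 and no-GST-core106 wells · Read-out basis – percent inhibition of core106 dimerization signal · Detection – time-resolved FRET, ex 340 nm, em 617 and 671 nm · Schedule – 4 h at 22.5 °C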
DNA FID counter – fluorescent intercalator displacement, NS3 helicase counter-screen; 290,000 tested, 0.17% active; AID 1845; DNA fluorescent intercalator displacement, fluorescence; inhibition, % at 7.9 µM; in the data active = inhibition above about 37%;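 note: 0% = vehicle and 100% = reference compound; higher means more ethidium bromide displaced from hairpin DNA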
An asterisk follows results filed as active. The list is not random: actives were taken first. Their share in the collection is about 1.5%.

For Cc1ccc(C(O)c2ncc(-c3ccc(Cl)cc3)[nH]2)cc1F (stereo unspecified) the results were NRP1-CendR mod 2.6.
C=CCOc1ccc(CNC(C)(C)C)cc1OC was read as MEX-5 binding 2.6, NRP1-CendR mod 24.3*, core dimer inh -4.0 and DNA FID counter -2.0.
`CNC(=O)C(=O)NCC1OCCCN1S(=O)(=O)c1ccc(F)cc1C` (stereo unspecified) gave MEX-5 binding -2.3, NRP1-CendR mod 27.2*, core dimer inh -3.2 and DNA FID counter -5.2.
For Cc1noc(-c2ccccc2)c1NC(=O)Nc1ccc2nc([C@H]3C[C@H](O)[C@@H](CO)O3)[nH]c2c1 the results were NRP1-CendR mod -3.4.
Cc1ccc2c(=O)n3c(nc2c1)C(CC(C)C)NC(=O)c1cccnc1-3 (stereo unspecified) was read as NRP1-CendR mod -5.9.
Cc1cc2nc(-c3ccc(C#N)cc3)c(Cc3ccsc3)n2c(C)c1Br was read as NRP1-CendR mod -20.4.
For C=CCn1c(SCC(=O)NC2CC2)nc2ccccc2c1=O the results were NRP1-CendR mod -1.6.
Screening O=S(=O)(Nc1ccc(Br)cc1)c1cccc(NS(=O)(=O)c2cccs2)c1 returned NRP1-CendR mod 20.6*.
O=C(NC(=S)NCc1ccccc1Cl)c1cccs1 was read as NRP1-CendR mod 15.5.
`CCCCN(C(=O)c1cc(S(=O)(=O)N2CCCCC2)ccc1Cl)c1c(N)n(CCC)c(=O)[nH]c1=O` gave NRP1-CendR mod -7.7.
For COc1ccc(CCNC(=O)c2cc([C@@H](NC(=O)OC(C)(C)C)C(C)C)sc2N)cc1OC the results were NRP1-CendR mod -27.3.
Cc1cc(NC2=CC(=O)C(=O)c3ccccc32)no1 was read as NRP1-CendR mod 28.5*.
For CC1=C(C(=O)N2CCCCCC2)CC(CC(=O)NCCN2CCOCC2)C(=O)N1Cc1ccccc1 (stereo unspecified) the results were NRP1-CendR mod 29.1*.
For COc1ccc(/C=N/NC(=O)CN(C2=NS(=O)(=O)c3ccccc32)c2ccccc2)cc1 the results were MEX-5 binding 3.1, NRP1-CendR mod -2.3, core dimer inh 19.0 and DNA FID counter -4.6.
CCOC(=O)c1cnc(-c2ccccc2)nc1Oc1ccc(OC)cc1 was read as MEX-5 binding -3.7, NRP1-CendR mod 26.0*, core dimer inh -0.4 and DNA FID counter -1.9.
For CCNC(=O)C1(C)CCN(Cc2noc(-c3c(C)noc3C)n2)C1 (stereo unspecified) the results were NRP1-CendR mod 7.7.
N=c1n(Cc2ccccc2)c2ccccc2n1CC(O)COc1ccccc1 (stereo unspecified) was read as MEX-5 binding 0.7, NRP1-CendR mod -2.3, core dimer inh -1.3 and DNA FID counter 32.1.
For Cc1ccc(S(=O)(=O)Nn2c(C)ccc2C)cc1 the results were MEX-5 binding 1.7, NRP1-CendR mod -17.3, core dimer inh 67.2* and DNA FID counter -1.2.
For O=C(O)c1ccccc1N/N=C/c1c(Sc2nnnn2-c2ccccc2)nc2ccccn2c1=O the results were MEX-5 binding -25.6*, NRP1-CendR mod -165.3, core dimer inh 5.2 and DNA FID counter -4.0.
CNC(=O)c1c(O)c2cccc3c2n(c1=O)CC3 was read as MEX-5 binding 0.9, NRP1-CendR mod 13.3, core dimer inh 0.8 and DNA FID counter 1.5.
`Cc1ccc2cccc(OC(=O)c3c(F)cccc3Cl)c2n1` gave NRP1-CendR mod -12.6.
For CC(=O)Nc1cccc(-c2ccnc3c2CC(C(=O)NCc2cccs2)O3)c1 (stereo unspecified) the results were NRP1-CendR mod -8.4.
For Cc1ccc(S(=O)(=O)N2CCOCC2)cc1NC(=O)CSc1nnnn1C1CC1 the results were NRP1-CendR mod -13.1.
For COC(=O)/C=C1\OCc2cccc(C)c21 the results were NRP1-CendR mod -2.0.
O=C(O)CCCC(=O)N1CCc2cc(S(=O)(=O)N3CCc4ccccc43)ccc21 was read as MEX-5 binding 0.5, NRP1-CendR mod 30.3*, core dimer inh 7.8 and DNA FID counter -42.1.
`CCCn1nc2cc(C(=O)NCc3ccc(OC(F)(F)F)cc3)ccc2c1OCC` gave MEX-5 binding 2.2, NRP1-CendR mod 18.8*, core dimer inh 7.5 and DNA FID counter -16.2.
For CCN(CC(=O)Nc1c(F)cccc1F)C(=O)/C=C/c1ccc2ccccc2n1 the results were MEX-5 binding -1.5, NRP1-CendR mod -5.7 and core dimer inh 75.2*.
Cc1csc(NC(=O)c2cc(-c3ccncc3)nc3ccccc23)n1 was read as MEX-5 binding 0.7, NRP1-CendR mod 6.6, core dimer inh 17.1 and DNA FID counter -12.1.
For CCCn1ncc(OC)c(Cl)c1=O the results were MEX-5 binding -1.6, NRP1-CendR mod 22.2*, core dimer inh -0.9 and DNA FID counter 5.5.
For Nc1c(Br)cc(Br)c2c1C(=O)c1c(cccc1S(=O)(=O)O)C2=O the results were NRP1-CendR mod -1.3.
For COc1ccc(-c2cc(C(F)(F)F)nc(SCC(=O)NCCN3CCOCC3)n2)cc1OC the results were MEX-5 binding -0.2, NRP1-CendR mod 31.1*, core dimer inh -2.5 and DNA FID counter -5.2.
`O=S1(=O)N[C@H](Cc2ccccc2)COc2cc(N3CCC[C@@H]3CO)ccc21` gave NRP1-CendR mod 4.9.
Screening COc1ccc(Cl)cc1S(=O)(=O)N1CCN(c2ccc(F)cc2)CC1 returned MEX-5 binding -1.0, NRP1-CendR mod 29.1*, core dimer inh 8.3 and DNA FID counter -9.3.
Screening CCc1ccc(-c2cc3c(=O)n(CC(=O)NCCCN4CCN(CC)CC4)nc(C)n3n2)cc1 returned MEX-5 binding 2.1, NRP1-CendR mod 24.1*, core dimer inh 3.0 and DNA FID counter 30.5.
For COc1ccc(-c2cccc(C3CC=CC4C3C(=O)N(Cc3ccccc3)C4c3ccc4ccccc4c3)c2)cc1 (stereo unspecified) the results were MEX-5 binding 0.6, NRP1-CendR mod 28.1* and core dimer inh 5.4.
Screening CC(CN1CCCCC1)OC(=O)c1ccc(Cl)cc1Cl (stereo unspecified) returned MEX-5 binding 4.9, NRP1-CendR mod 22.3*, core dimer inh 1.8 and DNA FID counter 7.5.
`O=C(O)c1ccc2nc(-c3ccco3)c(-c3ccco3)nc2c1` gave MEX-5 binding -28.8*, NRP1-CendR mod -7.7 and DNA FID counter -6.2.
Screening O=C(Cc1ccccc1)NC(Nc1ccccc1)C(Cl)(Cl)Cl (stereo unspecified) returned MEX-5 binding 2.1, NRP1-CendR mod 17.6, core dimer inh -4.8 and DNA FID counter 0.6.

Assay outcomes (PubChem BioAssay)
